Test results as given in ChEMBL document CHEMBL2046284, “N-Pyridyl and Pyrimidine Benzamides as KCNQ2/Q3 Potassium Channel Openers for the Treatment of Epilepsy” (ACS Med Chem Lett, 2011).
The source made the active and inactive calls. The calls are words filed in the database; no cut-off is given here.

Key:
[1] = biological target: Voltage-gated potassium channel, KQT; KCNQ2(Kv7.2)/KCNQ3(Kv7.3) (Homo sapiens, UniProt O43525+O43526); test: Agonist activity at KCNQ2/KCNQ3 expressed in CHO cells assessed as increase in KCl-induced 86Rb+ efflux incubated for 10 mins prior to KCl-induction by liquid scintillation counting; assay type: functional, cell-based
[2] = biological target: Voltage-gated potassium channel KCNQ3/KCNQ5 (Homo sapiens, UniProt O43525+Q9NR82); test: Agonist activity at KCNQ3/KCNQ5 expressed in CHO cells increase in KCl-induced 86Rb+ efflux incubated for 10 mins prior to KCl-induction by liquid scintillation counting; assay type: functional, cell-based
[3] = biological target: Voltage-gated potassium channel, IKs; KCNQ1(Kv7.1)/KCNE1(MinK) (Homo sapiens, UniProt P15382+P51787); test: Antagonist activity at KCNQ1/MINK expressed in CHO cells assessed as inhibition of KCl-induced 86Rb+ efflux incubated for 10 mins prior to KCl-induction by liquid scintillation counting; assay type: functional, cell-based
Rattus norvegicus [4] = test: Toxicity in rat assessed as nonhemolytic anemia after 28 days administered with repeated doses; assay type: organism-based; conditions: in vivo, 672 h
Cynomolgus monkey = test: Toxicity in cynomolgus monkey assessed as nonhemolytic anemia after 28 days administered with repeated doses; assay type: organism-based, Macaca fascicularis; conditions: in vivo, 672 h
Rattus norvegicus [5] = test: Antiepileptic activity in po dosed Wistar rat assessed as latency in maximum electric shock-induced hind limb extension administered 30 mins prior to electric shock-challenge measured up to 6 secs; assay type: functional; conditions: Hindlimb
Rattus norvegicus [6] = test: Toxicity in po dosed rat assessed as nonhemolytic anemia after 14 days; assay type: organism-based; conditions: in vivo, 336 h
Rattus norvegicus [7] = test: Antiepileptic activity in po dosed Sprague-Dawley rat assessed as latency in PTZ-induced seizure administered 30 mins prior to PTZ-challenge measured up to 15 minutes; assay type: functional
[8] = Agonist activity at KCNQ expressed in CHO cells assessed as increase in KCl-induced 86Rb+ efflux incubated for 10 mins prior to KCl-induction by liquid scintillation; assay type: functional, cell-based
Rattus norvegicus [9] = test: Volume of distribution during terminal phase in Sprague-Dawley rat at 2 mg/kg, iv; assay type: ADME, organism-based; design: dose 2 mg/kg, route intravenous; conditions: in vivo
Outline: (§1)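 Rats received a single 2 mg/kg intravenous dose. Half-life and clearance were determined, and volume of distribution (Vz) was calculated from the terminal phase.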

[10] = Half life in Sprague-Dawley rat at 2mg/kg, iv; assay type: ADME, organism-based; conditions: in vivo; outline: as §1
[11] = Selectivity ratio of EC50 for KCNQ3/KCNQ5 to EC50 for KCNQ2/KCNQ3
[12] = biological target: Voltage-gated inwardly rectifying potassium channel KCNH2 (Homo sapiens, UniProt Q12809); test: Inhibition of human ERG
[13] = Clearance in Sprague-Dawley rat at 2mg/kg, iv; assay type: ADME, organism-based; conditions: in vivo; outline: as §1
[14] = Inhibition of L-type calcium channel
[15] = Activity at GABA(A) gated channel at 10 uM
[16] = Oral bioavailability in Sprague-Dawley rat at 2 mg/kg; assay type: ADME, organism-based; conditions: in vivo
[17] = Tmax in Sprague-Dawley rat at 2 mg/kg, po; assay type: ADME, organism-based; design: dose 2 mg/kg, route oral; conditions: in vivo
[18] = biological target: Sodium channel protein type 5 subunit alpha (Homo sapiens, UniProt Q14524); test: Inhibition of NaV1.5

Chain of Voltage-gated potassium channel, KQT; KCNQ2(Kv7.2)/KCNQ3(Kv7.3) (O43526 whole entry): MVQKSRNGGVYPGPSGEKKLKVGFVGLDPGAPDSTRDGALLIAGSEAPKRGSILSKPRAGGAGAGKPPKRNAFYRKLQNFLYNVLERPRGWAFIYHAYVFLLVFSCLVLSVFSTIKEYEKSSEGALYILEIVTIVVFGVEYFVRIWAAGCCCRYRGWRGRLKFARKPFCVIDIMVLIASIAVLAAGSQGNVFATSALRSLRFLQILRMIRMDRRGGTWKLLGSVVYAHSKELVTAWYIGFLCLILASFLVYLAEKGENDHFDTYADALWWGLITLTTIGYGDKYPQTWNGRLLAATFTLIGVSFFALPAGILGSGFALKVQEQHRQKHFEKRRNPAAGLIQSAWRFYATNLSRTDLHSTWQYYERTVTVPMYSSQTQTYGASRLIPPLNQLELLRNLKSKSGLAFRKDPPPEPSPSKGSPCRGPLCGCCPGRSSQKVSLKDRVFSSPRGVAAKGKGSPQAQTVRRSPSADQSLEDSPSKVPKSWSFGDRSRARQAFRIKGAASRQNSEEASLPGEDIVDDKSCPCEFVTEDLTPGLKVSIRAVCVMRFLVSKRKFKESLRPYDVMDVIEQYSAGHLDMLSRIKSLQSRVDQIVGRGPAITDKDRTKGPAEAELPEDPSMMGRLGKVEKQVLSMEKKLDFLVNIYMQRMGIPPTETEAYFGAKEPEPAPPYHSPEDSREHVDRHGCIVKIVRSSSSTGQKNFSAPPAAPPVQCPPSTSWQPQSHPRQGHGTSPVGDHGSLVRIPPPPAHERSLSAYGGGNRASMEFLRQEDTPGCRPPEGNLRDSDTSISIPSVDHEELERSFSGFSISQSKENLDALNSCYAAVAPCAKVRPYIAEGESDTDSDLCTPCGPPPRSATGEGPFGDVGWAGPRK
Chain of Voltage-gated potassium channel, KQT; KCNQ2(Kv7.2)/KCNQ3(Kv7.3) (O43525 whole entry): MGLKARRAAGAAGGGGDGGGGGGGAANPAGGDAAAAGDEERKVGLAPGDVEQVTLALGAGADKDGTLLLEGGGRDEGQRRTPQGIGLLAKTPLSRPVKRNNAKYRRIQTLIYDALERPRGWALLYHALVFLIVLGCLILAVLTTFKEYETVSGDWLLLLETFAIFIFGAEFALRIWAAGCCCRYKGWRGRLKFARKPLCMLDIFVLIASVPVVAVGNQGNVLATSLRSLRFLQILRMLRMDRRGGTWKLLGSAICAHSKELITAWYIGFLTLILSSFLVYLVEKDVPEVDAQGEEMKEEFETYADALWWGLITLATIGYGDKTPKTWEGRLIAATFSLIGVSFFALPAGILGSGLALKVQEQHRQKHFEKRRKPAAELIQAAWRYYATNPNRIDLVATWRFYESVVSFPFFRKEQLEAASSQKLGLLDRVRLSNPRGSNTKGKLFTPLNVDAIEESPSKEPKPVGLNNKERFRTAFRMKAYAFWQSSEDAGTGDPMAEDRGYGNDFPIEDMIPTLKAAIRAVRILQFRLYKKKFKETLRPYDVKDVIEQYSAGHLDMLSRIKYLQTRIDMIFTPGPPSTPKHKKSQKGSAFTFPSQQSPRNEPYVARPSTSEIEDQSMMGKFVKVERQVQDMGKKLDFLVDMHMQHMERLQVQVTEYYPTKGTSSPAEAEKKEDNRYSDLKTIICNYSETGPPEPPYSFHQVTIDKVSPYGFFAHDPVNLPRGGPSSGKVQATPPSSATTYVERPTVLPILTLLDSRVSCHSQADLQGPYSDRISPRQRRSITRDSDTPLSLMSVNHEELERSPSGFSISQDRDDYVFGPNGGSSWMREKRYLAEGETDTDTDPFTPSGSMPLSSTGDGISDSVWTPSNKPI
Chain of Voltage-gated potassium channel KCNQ3/KCNQ5 (O43525 whole entry): as above
Chain of Voltage-gated potassium channel KCNQ3/KCNQ5 (Q9NR82 whole entry): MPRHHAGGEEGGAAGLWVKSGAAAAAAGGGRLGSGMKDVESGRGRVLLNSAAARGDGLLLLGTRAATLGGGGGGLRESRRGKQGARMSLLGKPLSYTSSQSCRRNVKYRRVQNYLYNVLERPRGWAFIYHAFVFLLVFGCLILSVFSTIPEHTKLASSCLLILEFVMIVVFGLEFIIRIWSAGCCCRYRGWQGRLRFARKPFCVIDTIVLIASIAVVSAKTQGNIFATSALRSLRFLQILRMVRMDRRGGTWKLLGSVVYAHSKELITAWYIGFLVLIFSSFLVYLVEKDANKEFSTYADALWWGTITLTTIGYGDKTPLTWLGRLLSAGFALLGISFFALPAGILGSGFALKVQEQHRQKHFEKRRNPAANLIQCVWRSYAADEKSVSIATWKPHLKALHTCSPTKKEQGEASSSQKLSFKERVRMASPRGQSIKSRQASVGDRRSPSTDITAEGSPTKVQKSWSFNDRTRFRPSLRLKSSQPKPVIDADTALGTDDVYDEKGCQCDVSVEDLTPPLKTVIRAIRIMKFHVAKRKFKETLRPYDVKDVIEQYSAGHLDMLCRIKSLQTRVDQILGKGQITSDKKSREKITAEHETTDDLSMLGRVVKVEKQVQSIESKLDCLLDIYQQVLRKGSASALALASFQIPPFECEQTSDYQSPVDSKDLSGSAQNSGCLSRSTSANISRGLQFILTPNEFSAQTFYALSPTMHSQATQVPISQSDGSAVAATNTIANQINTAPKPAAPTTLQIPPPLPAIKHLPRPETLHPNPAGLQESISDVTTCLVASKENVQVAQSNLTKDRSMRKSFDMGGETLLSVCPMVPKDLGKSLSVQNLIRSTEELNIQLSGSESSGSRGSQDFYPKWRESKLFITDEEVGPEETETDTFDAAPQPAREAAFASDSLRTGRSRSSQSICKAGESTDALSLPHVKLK
Chain of Voltage-gated potassium channel, IKs; KCNQ1(Kv7.1)/KCNE1(MinK) (P51787 whole entry): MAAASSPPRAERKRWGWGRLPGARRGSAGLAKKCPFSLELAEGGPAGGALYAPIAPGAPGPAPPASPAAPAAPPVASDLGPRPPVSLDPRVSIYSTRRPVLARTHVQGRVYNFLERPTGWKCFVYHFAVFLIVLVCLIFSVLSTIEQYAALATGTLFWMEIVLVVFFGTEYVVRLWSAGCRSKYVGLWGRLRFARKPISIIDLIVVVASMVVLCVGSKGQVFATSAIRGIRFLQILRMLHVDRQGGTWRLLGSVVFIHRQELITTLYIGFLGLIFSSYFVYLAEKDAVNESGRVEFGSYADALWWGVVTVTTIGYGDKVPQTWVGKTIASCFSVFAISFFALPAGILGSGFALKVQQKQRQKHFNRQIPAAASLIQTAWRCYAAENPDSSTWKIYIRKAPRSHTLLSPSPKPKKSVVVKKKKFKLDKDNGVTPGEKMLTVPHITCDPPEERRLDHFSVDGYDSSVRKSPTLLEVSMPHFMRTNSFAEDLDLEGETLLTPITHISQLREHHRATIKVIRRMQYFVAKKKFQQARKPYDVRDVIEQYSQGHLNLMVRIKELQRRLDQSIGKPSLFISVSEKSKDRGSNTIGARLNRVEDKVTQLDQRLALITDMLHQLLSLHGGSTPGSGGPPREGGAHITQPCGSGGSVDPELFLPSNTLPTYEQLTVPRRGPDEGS
Chain of Voltage-gated inwardly rectifying potassium channel KCNH2 (Q12809 whole entry): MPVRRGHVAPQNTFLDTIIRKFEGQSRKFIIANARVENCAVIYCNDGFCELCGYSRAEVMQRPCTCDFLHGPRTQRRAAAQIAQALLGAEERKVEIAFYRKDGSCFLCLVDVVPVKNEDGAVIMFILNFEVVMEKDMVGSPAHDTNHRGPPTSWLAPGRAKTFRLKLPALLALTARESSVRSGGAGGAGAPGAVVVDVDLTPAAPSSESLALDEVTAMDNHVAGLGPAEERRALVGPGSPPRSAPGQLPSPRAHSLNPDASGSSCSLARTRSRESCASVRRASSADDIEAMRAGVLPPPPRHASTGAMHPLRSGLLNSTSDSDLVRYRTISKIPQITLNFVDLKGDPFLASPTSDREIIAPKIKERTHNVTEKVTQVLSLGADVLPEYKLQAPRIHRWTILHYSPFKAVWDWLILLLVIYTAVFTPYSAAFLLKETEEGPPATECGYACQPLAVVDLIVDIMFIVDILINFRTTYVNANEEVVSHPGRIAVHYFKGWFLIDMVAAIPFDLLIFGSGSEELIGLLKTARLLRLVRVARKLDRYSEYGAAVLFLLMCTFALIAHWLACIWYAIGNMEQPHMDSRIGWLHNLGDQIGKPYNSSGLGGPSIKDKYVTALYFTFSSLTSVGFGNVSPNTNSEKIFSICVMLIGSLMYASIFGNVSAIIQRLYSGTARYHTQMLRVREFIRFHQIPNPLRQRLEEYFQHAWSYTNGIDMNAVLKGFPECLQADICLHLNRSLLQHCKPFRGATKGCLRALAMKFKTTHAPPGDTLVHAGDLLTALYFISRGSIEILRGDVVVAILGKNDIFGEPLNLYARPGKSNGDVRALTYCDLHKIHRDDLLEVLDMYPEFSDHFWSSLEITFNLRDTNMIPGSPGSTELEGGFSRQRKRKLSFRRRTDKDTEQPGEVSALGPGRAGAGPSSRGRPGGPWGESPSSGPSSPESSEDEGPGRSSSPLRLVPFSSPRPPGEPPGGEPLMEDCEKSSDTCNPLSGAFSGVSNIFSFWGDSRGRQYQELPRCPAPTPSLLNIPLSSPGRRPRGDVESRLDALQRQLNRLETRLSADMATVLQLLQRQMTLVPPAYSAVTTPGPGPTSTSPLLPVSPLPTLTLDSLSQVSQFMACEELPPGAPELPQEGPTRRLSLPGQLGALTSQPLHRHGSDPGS

SMILES	EC50 [1] [µM]	IC50 [3] [µM]	further results
NS(=O)(=O)c1ccc(C(=O)Nc2ccc(Cl)nc2)cc1	> 10	–	–
O=C(Nc1cnc(Cl)nc1)c1cccc(Cl)c1	1.1	78	EC50 [2]: 14 µM
O=C(Nc1cnc(Cl)nc1)c1ccc(Cl)c(F)c1	0.41	49	EC50 [2]: 9 µM
O=C(Nc1ccc(Cl)nc1)c1ccc(F)cc1	0.98	66	–
O=C(Nc1ccc(Cl)nc1)c1ccc(F)c(F)c1	0.38	41	Activity (Rattus norvegicus [4]): Toxic; Activity (Cynomolgus monkey): Toxic; ED50 (Rattus norvegicus [5]): 1.5 mg/kg; Activity (Rattus norvegicus [6]): Toxic; ED50 (Rattus norvegicus [7]): 2.2 mg/kg
COc1ccc(NC(=O)c2ccc(F)c(F)c2)cn1	> 10	–	–
O=C(Nc1ccc(Cl)nc1)c1cccc(F)c1	1.1	77	–
O=C(Nc1ccncc1)c1ccc(Cl)c(Cl)c1	–	–	EC50 [8]: > 10 µM
O=C(Nc1ccccc1)c1ccc(Cl)c(Cl)c1	–	–	EC50 [8]: > 10 µM
O=C(Nc1ccc(F)nc1)c1ccc(F)c(F)c1	4.8	–	–
Cc1ccc(C(=O)Nc2ccc(Cl)nc2)cc1C	0.69	> 100	–
Cc1ccc(NC(=O)c2ccc(F)c(F)c2)cn1	6.8	–	–
O=C(Nc1cnc(Cl)nc1)c1ccc(F)c(F)c1	0.69	> 100	Vz/F (Rattus norvegicus [9]): 1.804 L/kg; ED50 (Rattus norvegicus [5]): 1.5 mg/kg; half-life [10]: 72 min; Ratio EC50 [11]: 20; IC50 [12]: > 30 µM; clearance [13]: 17.3 mL/min/kg; EC50 [2]: 14.3 µM; IC50 [14]: > 30 µM; ED50 (Rattus norvegicus [7]): < 1 mg/kg; Activity [15]: inactive; bioavailability [16]: 63%; Tmax [17]: 30 min; IC50 [18]: > 30 µM
CSc1ccc(NC(=O)c2ccc(F)c(F)c2)cn1	> 10	–	–
O=C(Nc1cccnc1)c1ccc(Cl)c(Cl)c1	–	–	EC50 [8]: 6 µM
O=C(Nc1ccc(N2CCCC2)nc1)c1ccc(F)c(F)c1	0.48	–	–
O=C(Nc1ccc(Cl)nc1)c1ccccc1F	> 10	–	–
O=C(Nc1ccc(Cl)nc1)c1ccc(F)c(Cl)c1	0.19	22	–
CC(C)CSc1ccc(C(=O)Nc2ccc(Cl)nc2)cc1F	0.14	> 100	–
O=C(Nc1ccc(Cl)nc1)c1ccc(C(F)(F)F)c(F)c1	0.37	3.4	–
O=C(Nc1ccc(Cl)nc1)c1ccc(SCc2ccc(F)cc2)c(F)c1	1.6	> 100	–
CCOc1ccc(C(=O)Nc2ccc(Cl)nc2)cc1F	0.57	> 100	–
O=C(Nc1ccc(Cl)nc1)c1ccc(Cl)cc1	–	15	–
O=C(Nc1ccc(Cl)nc1)c1ccc(F)c(C(F)(F)F)c1	0.42	3.4	–
O=C(Nc1ccc(N2CCOCC2)nc1)c1ccc(F)c(F)c1	7.8	–	–
CC(C)Oc1ccc(C(=O)Nc2ccc(Cl)nc2)cc1F	0.17	> 100	–
COc1ccc(C(=O)Nc2ccc(Cl)nc2)cc1F	3.2	> 100	–
O=C(Nc1ccc(Cl)nc1)c1ccc(C(F)(F)F)cc1	0.32	2.9	–

SMILES	EC50 [1] [µM]	IC50 [3] [µM]	further results
N#Cc1ccc(C(=O)Nc2ccc(Cl)nc2)cc1F	1.1	51	–
O=C(Nc1ccc(Cl)nc1)c1cccc(Cl)c1	0.27	41	–
O=C(Nc1ccc(Cl)nc1)c1cccc(F)c1F	> 10	–	–
O=C(Nc1cnc(Cl)nc1)c1cccc(F)c1	7.2	> 100	EC50 [2]: 23 µM
O=C(Nc1ccc(Cl)nc1)c1ccc(Oc2ccccc2)c(F)c1	0.03	1.3	–
N#Cc1cccc(C(=O)Nc2ccc(Cl)nc2)c1	> 10	–	–
O=C(Nc1ccc(Cl)nc1)c1ccc(S(=O)(=O)Cc2ccc(F)cc2)c(F)c1	0.16	> 100	–
O=C(Nc1ccc(Cl)nc1)c1ccc(Cl)c(Cl)c1	0.67	17	–
CC(C)CS(=O)(=O)c1ccc(C(=O)Nc2ccc(Cl)nc2)cc1F	0.26	54	–
O=C(Nc1ccc(C(F)(F)F)nc1)c1ccc(F)c(F)c1	> 10	–	–
O=C(Nc1ccc(Cl)nc1)c1ccccc1	1.6	> 100	–
O=C(Nc1ccc(Cl)nc1)c1ccc(-c2ccccc2)cc1	0.26	> 30	–
Cc1ccc(C(=O)Nc2cnc(Cl)nc2)cc1F	0.6	93	EC50 [2]: 10 µM
COc1cccc(C(=O)Nc2ccc(Cl)nc2)c1	5.5	–	–
O=C(Nc1ccc(Cl)nc1)c1cccc(C(F)(F)F)c1	0.39	5.8	–
Cc1ccc(C(=O)Nc2ccc(Cl)nc2)cc1F	0.28	33	–
O=C(Nc1ccc(Cl)nc1)c1ccc(NCCc2ccccc2)c(F)c1	0.18	> 100	–
O=C(Nc1ccc(Cl)nc1)c1ccc(Cl)c(F)c1	0.08	15	–
O=C(Nc1ccc(O)nc1)c1ccc(F)c(F)c1	> 10	–	–
O=C(Nc1ccc(Cl)nc1)c1ccc(Oc2ccccc2)cc1	0.01	1.9	–
O=C(Nc1ccc(Cl)nc1)c1ccc(Sc2ccc(F)cc2)c(F)c1	0.08	> 100	–
O=C(Nc1ccc(Cl)nc1)c1ccc(S(=O)(=O)c2ccc(F)cc2)c(F)c1	0.07	> 100	–
CC(C)Sc1ccc(C(=O)Nc2ccc(Cl)nc2)cc1F	0.11	5.8	–
O=C(Nc1cnc(Cl)nc1)c1cccc(C(F)(F)F)c1	4.3	35	EC50 [2]: 28 µM
O=C(Nc1ccc(NC2CC2)nc1)c1ccc(F)c(F)c1	2.7	–	–
O=C(Nc1ccccn1)c1ccc(Cl)c(Cl)c1	–	–	EC50 [8]: > 10 µM
N#Cc1ccc(NC(=O)c2ccc(F)c(F)c2)cn1	10	–	–
